Assay [1] is described as follows: HUVEC growth inhibition – cell-based, human, primary screen (AID 575).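 Further: 100% = median of untreated cell wells with 0.1% DMSO on each plate.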 The conditions noted are these: HUVEC proliferation, CellTiter-Glo luminescence, 72 h; at 10 µM; stronger effect = lower value. The gist of the method:
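System – primary HUVEC, no more than 12 passages · Medium – Low-serum (2% FBS) EBM, supplemented · Times – 72 h exposure, 37 °C, 5% CO2, 30 min RT equilibration · Measured by – luminescent ATP assay · Read-out – % viability relative to median vehicle-well signal on each plate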
(In general: Cellular ATP, detected with luciferase, serves as a proxy for viable cell number.)

A short description of assay [2]: growth inhibitors of H69AR lung tumor, primary screen, human, duplicate replicates (AID 580;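 active means viability at or under a set limit in both replicates, limit being median viability minus 3 SD, cut at about 48% in these data, passing the limit was not always enough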;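 further: 100% = mean luminescence of untreated wells and 0% = no signal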). The settings on record: H69AR lung tumor cells viability, ATP luminescence, 72 h; at 10 µM; stronger effect = lower value.
A short description of assay [3]: reversal of MRP1-mediated doxorubicin resistance, pilot screen, H69AR cells, doxorubicin co-treatment (AID 601;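 active means viability loss from added drug above about 55%, and viability with drug at most 40%, in both replicates, limit read from the data, passing the limit was not always enough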). The settings on record: CellTiter-Glo, 72 h, at 10 µM; for differential viability (reversal): stronger effect = higher value.
A short description of assay [4]: 384-well plate pilot, post-Golgi transport modulator project, inhibition of yeast transport mutant growth (AID 636; in the data active means inhibition above about 31%). The conditions noted are these: absorbance 615 nm, about 18 h, stronger effect = higher value.
Assay [5] is described as follows: growth suppression of yeast trafficking mutant, preliminary HTS, modulators of trafficking downstream of Golgi apparatus project, 1536-format plate, OD 615 nm (AID 637; in the data active means inhibition above about 30%). The settings on record: yeast transport mutant growth, absorbance 615 nm, 18 h; stronger effect = higher value.
Setting [6] is: H69AR cells + 2 uM doxorubicin, measured here: viability with 2 uM doxorubicin, stronger effect = lower value.
The mark [7] stands for this setting: H69AR cells, compound alone cytotoxicity.

The values that follow come from PubChem BioAssay.

Each structure is given as a SMILES string. Activity calls are given as the source filed them.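 How the source made its calls, unless noted: active means viability at or below 30% in both replicate assays; inconclusive means viability at or below 30% in just one of the two assays; inactive means the rest.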

Take `COCCOC(=O)C1=C(C)NC(=O)CC1c1cc2c(cc1Br)OCO2` (configuration not stated): the viability (commonly a read-out of living cells in per cent, often relative to untreated cells) in assay [1] was 89.4% (inactive); in assay [2], 97.4% (inactive); in assay [3] (setting [6]) it was 72.4%; in assay [3] (setting [7]), 97.4%. Further, the differential viability (reversal) in assay [3] (H69AR cells + 2 uM doxorubicin) is 25.1% (inactive). Further, the figures for the inhibition in assay [4] and in assay [5] were -4.67% (inactive) and 2.86% (inactive), respectively.
In the case of `CC(=O)Nc1ccc(NC(=O)c2ccccc2N(C)S(C)(=O)=O)cc1`, the viability in assay [1] was 101% (inactive); in assay [2], 94.9% (inactive); in assay [3] (setting [6]), 91.7%; in assay [3] (setting [7]), 94.9%. Moreover, the differential viability (reversal) in assay [3] (H69AR cells + 2 uM doxorubicin) was 3.22% (inactive). Besides, the inhibition (usually the change of the read-out against control, counted positive when it falls) in assay [4] is -6.71% (inactive); in assay [5], -0.79% (inactive).
With `O=C(NC1CCCCC1)C1CCCN1C(=O)NCc1ccccc1` (configuration not stated), the viability in assay [1] was 101% (inactive); in assay [2], 102% (inactive); in assay [3] (setting [6]), 104%; in assay [3] (setting [7]), 102%. The differential viability (reversal) in assay [3] (H69AR cells + 2 uM doxorubicin) was -1.87% (inactive). Moreover, the values for the inhibition in assay [4] and in assay [5] were -4.93% (inactive) and -3.17% (inactive), respectively.
On to `O=C(CCCn1c(=O)c2sccc2n(CC(=O)NCc2ccco2)c1=O)NCc1ccco1`, for which the viability in assay [1] is 90.4% (inactive); in assay [2] it was 100% (inactive); in assay [3] (setting [6]) it was 80%; in assay [3] (setting [7]) it was 100%. In addition, the differential viability (reversal) in assay [3] (H69AR cells + 2 uM doxorubicin) is 20% (inactive). The inhibition in assay [4] is -2.86% (inactive); in assay [5], 2.54% (inactive).
In the case of `Cc1c(C(=O)NCc2ccccn2)oc2ccccc12`, the viability in assay [1] is 99.6% (inactive); in assay [2], 106% (inactive); in assay [3] (setting [6]), 80.5%; in assay [3] (setting [7]), 106%. Besides, the differential viability (reversal) in assay [3] (H69AR cells + 2 uM doxorubicin) was 25.7% (inactive). Moreover, the inhibition in assay [4] was -0.92% (inactive); in assay [5], 17.9% (inactive).
As for `CCCS(=O)(=O)N1CCN(C(=O)CCC2CCCC2)CC1`, the viability was 101% (inactive) in assay [1], 85% (inactive) in assay [2], 84.1% in assay [3] (setting [6]) and 85% in assay [3] (setting [7]). Also, the differential viability (reversal) in assay [3] (H69AR cells + 2 uM doxorubicin) is 0.865% (inactive). Also, the results for the inhibition in assay [4] and in assay [5] were -3.29% (inactive) and -1.11% (inactive), respectively.
For `O=C(CSc1nnc(-c2ccncc2)o1)Oc1ccccc1`, the viability is 101% (inactive) in assay [1], 102% (inactive) in assay [2], 85.9% in assay [3] (setting [6]) and 102% in assay [3] (setting [7]). Also, the differential viability (reversal) in assay [3] (H69AR cells + 2 uM doxorubicin) is 15.9% (inactive). Also, the figures for the inhibition in assay [4] and in assay [5] were -6.4% (inactive) and 3.02% (inactive), respectively.
As for `O=C(Cc1ccccc1)Nc1ccc(CN2CCOCC2)cc1`, the viability in assay [1] is 105% (inactive); in assay [2] it was 97.3% (inactive); in assay [3] (setting [6]), 91.2%; in assay [3] (setting [7]), 97.3%. The differential viability (reversal) in assay [3] (H69AR cells + 2 uM doxorubicin) was 6.05% (inactive). The results for the inhibition in assay [4] and in assay [5] were -4.67% (inactive) and -2.38% (inactive), respectively.
With `CCc1nnc(NC(=O)OCc2ccccc2)s1`, the viability is 106% (inactive) in assay [1], 102% (inactive) in assay [2], 94.9% in assay [3] (setting [6]) and 102% in assay [3] (setting [7]). Besides, the differential viability (reversal) in assay [3] (H69AR cells + 2 uM doxorubicin) was 7.5% (inactive). The figures for the inhibition in assay [4] and in assay [5] were -0.91% (inactive) and 11.4% (inactive), respectively.
With `COC(=O)COc1ccc(C(=O)OC)cc1`, the viability in assay [1] was 92.8% (inactive); in assay [2], 108% (inactive); in assay [3] (setting [6]), 97.4%; in assay [3] (setting [7]) it was 108%. The differential viability (reversal) in assay [3] (H69AR cells + 2 uM doxorubicin) was 10.4% (inactive). Moreover, the inhibition in assay [4] was -1.84% (inactive); in assay [5], -2.38% (inactive).
Regarding `C/C(=N\O)c1ccc2c3c([nH]c2c1)CCCC3`, the viability is 25.3% (active) in assay [1], 88.1% (inactive) in assay [2], 96.8% in assay [3] (setting [6]) and 88.1% in assay [3] (setting [7]). Further, in assay [3] (H69AR cells + 2 uM doxorubicin), the differential viability (reversal) was -8.65% (inactive). The inhibition was -3.77% (inactive) in assay [4] and -0.16% (inactive) in assay [5].
Take `COC(=O)c1c(NC(=O)C2CC=CCC2C(=O)O)sc(C(N)=O)c1C` (configuration not stated): the viability in assay [1] is 75.4% (inactive); in assay [2], 98.2% (inactive); in assay [3] (setting [6]), 94%; in assay [3] (setting [7]), 98.2%. In addition, the differential viability (reversal) in assay [3] (H69AR cells + 2 uM doxorubicin) is 4.23% (inactive). Further, the inhibition was -7.76% (inactive) in assay [4] and -6.03% (inactive) in assay [5].
With `CCc1cc2c(NCCC(=O)O)nc(C)nc2s1`, the viability is 89.2% (inactive) in assay [1], 75.5% (inactive) in assay [2], 87.6% in assay [3] (setting [6]) and 75.5% in assay [3] (setting [7]). Moreover, the differential viability (reversal) in assay [3] (H69AR cells + 2 uM doxorubicin) is -12.1% (inactive). Moreover, the inhibition was 0.65% (inactive) in assay [4] and 13.3% (inactive) in assay [5].
`O=c1nc(N2CCCC2)nc(Nc2ccccc2)[nH]1`: the viability was 100% (inactive) in assay [1], 83.7% (inactive) in assay [2], 87% in assay [3] (setting [6]) and 83.7% in assay [3] (setting [7]). Besides, in assay [3] (H69AR cells + 2 uM doxorubicin), the differential viability (reversal) is -3.31% (inactive). Further, the values for the inhibition in assay [4] and in assay [5] were -2.47% (inactive) and -4.92% (inactive), respectively.
Turning to `O=C1CCCc2nc(N3CCCCC3)sc21`, the viability was 88.9% (inactive) in assay [1], 82.8% (inactive) in assay [2], 89.6% in assay [3] (setting [6]) and 82.8% in assay [3] (setting [7]). For the same molecule, the differential viability (reversal) in assay [3] (H69AR cells + 2 uM doxorubicin) is -6.74% (inactive). For the same molecule, the inhibition was -0.27% (inactive) in assay [4] and -0.95% (inactive) in assay [5].
For `CCOc1ccc(C(=O)Cc2ccc3oc(C(=O)O)cc3c2)c(O)c1`, the viability was 89.4% (inactive) in assay [1], 98.8% (inactive) in assay [2], 88.4% in assay [3] (setting [6]) and 98.8% in assay [3] (setting [7]). Also, the differential viability (reversal) in assay [3] (H69AR cells + 2 uM doxorubicin) was 10.4% (inactive). For the same molecule, the inhibition was -4.29% (inactive) in assay [4] and 7.62% (inactive) in assay [5].
Take `c1ccc(CC2CCN(Cc3nc(-c4ccccc4)no3)CC2)cc1`: the viability is 65.1% (inactive) in assay [1], 87.9% (inactive) in assay [2], 92.2% in assay [3] (setting [6]) and 87.9% in assay [3] (setting [7]). The differential viability (reversal) in assay [3] (H69AR cells + 2 uM doxorubicin) is -4.31% (inactive). Further, the inhibition in assay [4] is -5.13% (inactive); in assay [5], 0.95% (inactive).
Regarding `Cc1onc(-c2c(Cl)cccc2Cl)c1C(=O)NCCN1CCOCC1`, the viability was 94.9% (inactive) in assay [1], 89.9% (inactive) in assay [2], 98.7% in assay [3] (setting [6]) and 89.9% in assay [3] (setting [7]). Besides, the differential viability (reversal) in assay [3] (H69AR cells + 2 uM doxorubicin) is -8.8% (inactive). Moreover, the inhibition was -3.03% (inactive) in assay [4] and 1.43% (inactive) in assay [5].
For the molecule `Cc1cccc2c1nc(-c1ccccc1)n1cnnc21`, the viability in assay [1] is 92.3% (inactive); in assay [2], 86.7% (inactive); in assay [3] (setting [6]), 95.3%; in assay [3] (setting [7]), 86.7%. Further, in assay [3] (H69AR cells + 2 uM doxorubicin), the differential viability (reversal) is -8.59% (inactive). Moreover, the results for the inhibition in assay [4] and in assay [5] were 1.2% (inactive) and -6.19% (inactive), respectively.
In the case of `CCOCCCNC(=O)C1CCN(S(=O)(=O)c2c(C)noc2/C=C\c2ccc(OC)cc2)CC1`, the viability is 99.5% (inactive) in assay [1], 101% (inactive) in assay [2], 101% in assay [3] (setting [6]) and 101% in assay [3] (setting [7]). Besides, in assay [3] (H69AR cells + 2 uM doxorubicin), the differential viability (reversal) is -0.205% (inactive). In addition, the inhibition is 4.13% (inactive) in assay [4] and -3.65% (inactive) in assay [5].
For `CC(=O)c1cccc(NS(=O)(=O)c2ccc3c(c2)oc(=O)n3C)c1`, the viability in assay [1] is 92.4% (inactive); in assay [2], 106% (inactive); in assay [3] (setting [6]), 96.7%; in assay [3] (setting [7]) it was 106%. For the same molecule, the differential viability (reversal) in assay [3] (H69AR cells + 2 uM doxorubicin) is 8.94% (inactive). For the same molecule, the figures for the inhibition in assay [4] and in assay [5] were -2.67% (inactive) and -1.9% (inactive), respectively.
